This is a sample that favours compounds with a hit; in the whole collection about 2.6% have one here.
HTR1E agonist = agonists of human 5-HT1E serotonin receptor | P28566 | CHO 5-HT1E Ga15 NFAT-bla reporter, FRET; 0% DMSO wells, 100% control agonist wells | activation, % at 6 µM | hit rate 0.69% among 65,000 | AID 574;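 active means activation above a set limit, the screen-wide mean activation plus 3 SD, cut at about 8.5% in these data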;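 further: 100% = positive control agonist at 1 µM giving full maximal response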
Target sequence (P28566 whole entry, looked up): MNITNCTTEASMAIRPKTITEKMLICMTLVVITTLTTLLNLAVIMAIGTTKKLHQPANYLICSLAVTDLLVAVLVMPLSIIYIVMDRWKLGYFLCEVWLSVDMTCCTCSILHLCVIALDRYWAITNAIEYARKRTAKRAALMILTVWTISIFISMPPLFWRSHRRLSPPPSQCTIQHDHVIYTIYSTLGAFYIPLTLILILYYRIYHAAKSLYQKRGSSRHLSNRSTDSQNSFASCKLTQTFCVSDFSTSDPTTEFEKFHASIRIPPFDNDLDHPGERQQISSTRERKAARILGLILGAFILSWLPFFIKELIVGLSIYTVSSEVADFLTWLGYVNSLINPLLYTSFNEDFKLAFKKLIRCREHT
S1P3 agonist = activates the human S1P3 receptor; Q99500; S1P3 NFAT-BLA reporter cells, agonism, FRET ratio; relative to 1 µM S1P, basal subtracted; activation, % at 4.5 µM; hit rate 0.1% among 60,000; AID 373;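 active means activation above the screen-wide mean plus 3 SD, cut at about 4.5% in these data, passing the limit was not always enough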
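material = human S1P3 NFAT-BLA reporter CHO cells | schedule = 4 h compound at 37 °C, 2 h substrate at RT | measured by = fluorescent BLA substrate, ex 405 nm, em 460/535 nm ratio | controls = 1 µM S1P reference | replication = primary once, confirmation triplicate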
5HT1a antag = 5-HT1a (human) receptor antagonism | P08908 | CHO 5-HT1a Ga15 NFAT-bla reporter, antagonist mode | inhibition, % at 10 µM | hit rate 0.68% among 62,000 | AID 612;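 active means inhibition above the mean of all tested compounds plus 3 SD, cut at about 43% in these data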;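 further: receptor stimulated by 5-CT agonist at 100 nM near EC80; beta-lactamase reporter measured by ratiometric fluorescence of a cleavable substrate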
5HT1a ag = 5-HT1a (human) receptor agonism; P08908; CHO 5-HT1a Ga15 NFAT-bla reporter, FRET ratio; 0% basal, 100% maximal reference agonist; activation, % at 10 µM; hit rate 0.56% among 65,000;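 active means activation above the screen-wide mean activation plus 3 SD, cut at about 19% in these data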;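 further: 0% = DMSO wells and 100% = 5-CT at EC100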
5HT1E antag = blocks the human 5-HT1E serotonin receptor; P28566; CHO 5-HT1E Ga15 NFAT-bla reporter, FRET, antagonist; inhibition, % at 6 µM; hit rate 0.99% among 65,000; AID 571;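 active means inhibition above a set limit, the mean inhibition across every tested compound plus 3 SD, cut at about 29% in these data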;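 further: signal is the 460 over 535 nm emission ratio of beta-lactamase substrate; 0% = agonist plus DMSO wells and 100% = wells without agonist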
Active calls of the source: *; · = not tested or not shown.

SMILES | HTR1E agonist | S1P3 agonist | 5HT1a antag | 5HT1a ag | 5HT1E antag
Cc1ccc(C)c(N2CCN(C(=O)c3ccc(CS(=O)(=O)c4ccccc4C)o3)CC2)c1 | 0 | -1 | 6 | 2 | 17
CC1=C(C#N)C(NC(=O)c2ccco2)(C(F)(F)F)C(=O)N1 (stereo not given) | 12* | -1 | -6 | 0 | 15
O=C(NCc1ccco1)Nc1ccc2nsnc2c1 | -1 | -1 | 59* | -2 | 14
Cc1oc(-c2ccc(Cl)cc2)nc1CN1CCCC(C(=O)NCc2cccnc2)C1 (stereo not given) | 12* | -1 | 4 | -1 | 12
CCN(Cc1ccccc1)C(c1cccc(C#N)c1)c1nnnn1C(C)(C)C (stereo not given) | -1 | -1 | 44* | 1 | 7
CC(C)Oc1ccccc1C1CC(=O)Nc2cc3c(cc21)OCCO3 (stereo not given) | -1 | -2 | 50* | -5 | 63*
COc1ccc(N(CC(=O)NC2CCCC2)C(=O)Cn2nnc(-c3ccc(F)cc3)n2)cc1OC | 0 | -1 | -1 | -2 | -6
COc1ccc(-c2[nH]ncc2-c2ccc3c(c2)OCCO3)c(O)c1 | 0 | -1 | 44* | -3 | 16
c1ccc(-c2noc(CN3CCN(c4ccccc4)CC3)n2)cc1 | 0 | -1 | 6 | -1 | -5
CN(C)c1ccc(-c2nn3c(C4CCCCC4)nnc3s2)cc1 | 1 | 0 | 5 | 0 | -7
COc1ccc(S(=O)(=O)NCCSCc2ccco2)cc1Cl | 0 | 0 | -4 | -3 | 9
CCOC(=O)N1CCC(N2Cc3cccc(C(=O)NC(C)c4ccc5c(c4)OCCO5)c3C2=O)CC1 (stereo not given) | 0 | 0 | 0 | 0 | 3
O=C(c1ccco1)N1CCN(CC(O)COc2ccc3oc4ccccc4c3c2)CC1 (stereo not given) | 0 | 0 | 0 | 29* | -14
CCC(C)Oc1cccc(C(=O)Nc2ccccc2N2CCOCC2)c1 (stereo not given) | 1 | -1 | -2 | 2 | 2
O=C(Cc1nn[nH]n1)NCc1ccccc1Cl | -1 | 0 | -4 | -2 | -4
O=C(Nc1ccccc1NC(=O)NC1CCCCC1)NC1CCCCC1 | 1 | 0 | 7 | -5 | 56*
O=C(Nc1ccc(O)cc1)c1ccc(C(=O)c2ccccc2)o1 | -1 | 0 | -3 | -3 | 5
COc1cccc(/C=N/n2c(C)c3c(C)nnc(C)c3c2C)c1O | 0 | -1 | 3 | -2 | 7
Cc1ccc(C2CC(=O)NC(SCc3ccccc3)=C2C#N)o1 (stereo not given) | 0 | -1 | 2 | 35* | 2
COc1cccc(C2=CC(c3cccc(OC)c3OC)n3nnnc3N2)c1 (stereo not given) | 0 | -1 | 24 | -2 | 10
COCCn1c(SCC(=O)c2ccc(Cl)cc2)nnc1C(C)C | 0 | 0 | -3 | -1 | -12
O=C1CCCC2=C1C(c1ccccc1)CC(=O)N2c1ccccc1 (stereo not given) | 0 | -1 | 3 | 0 | -1
CCn1c2ccccc2c2nnc(SCCCn3c(=O)[nH]c4ccccc43)nc21 | 2 | 0 | 19 | 2 | 26
C=CCn1c(NC(=O)c2ccccc2)c(C#N)c2nc3ccccc3nc21 | 4 | 4 | 12 | 14 | 1
CC(C)Oc1cccc(C(=O)Nc2ccccc2N2CCOCC2)c1 | -1 | -1 | 4 | 1 | 32*
SMILES | HTR1E agonist | S1P3 agonist | 5HT1a antag | 5HT1a ag | 5HT1E antag
Cc1cc(NC(=O)CSc2nc3ccccc3c(=O)n2C2CCCC2)no1 | 1 | 0 | 58* | 0 | 65*
COc1ccc(NC(=O)Cn2cccc2)cc1Cl | -1 | 0 | 3 | 141* | 6
COC(=O)C(NS(C)(=O)=O)(c1c(C)[nH]c2ccccc12)C(F)(F)F (stereo not given) | 1 | 0 | 3 | -5 | 4
Cc1noc(C)c1COc1ccc(C(=O)OC(C)C(=O)Nc2ccc(N3CCOCC3)cc2)cc1 (stereo not given) | 120* | 1 | 1 | -2 | -6
COc1ccc(-c2noc(CSc3nnc(CCc4ccccc4)n3-c3ccccc3)n2)cc1OC | 0 | -1 | 43* | 4 | 7
COC(=O)c1ccc(Oc2cc(C)nc(-n3nc(C)cc3C)n2)cc1 | -1 | 0 | 65* | -3 | 90*
COC(=O)c1ccccc1NC(=O)CSc1nc(-c2ccco2)cc(C(F)(F)F)n1 | -1 | -2 | 28 | -2 | 50*
C=CCn1c2ccccc2c2nnc(SCC(=O)NC(C(=O)OC)C(C)C)nc21 (stereo not given) | -1 | 0 | -6 | 2 | 21
CC1=C(C)CS(=O)N(S(=O)(=O)c2ccc(Cl)cc2)C1 (stereo not given) | 0 | -1 | 47* | -4 | -1
CC1CCCCC1n1c(=S)[nH]c2ccccc2c1=O (stereo not given) | 11* | · | -8 | 2 | 5
FC(F)(F)c1cccc(N2CCN(Cc3cccnc3)CC2)c1 | 4 | -1 | -2 | 0 | -3
CCOC(=O)N1CCN(Cc2nc3c(c(=O)n(C)c(=O)n3C)n2CCCc2ccccc2)CC1 | 2 | -1 | -14 | 3 | -4
COC(=O)c1sc2ccccc2c1C(=O)OC | 11* | 0 | 2 | -3 | 2
N#CCSc1nc2cc(C(=O)N3CCCC3)ccc2c(=O)n1Cc1ccccc1 | 1 | 0 | -12 | 1 | 15
CC(=O)Nc1cccc(Oc2ccc(-c3noc(C)n3)cc2)c1 | -1 | · | 6 | 2 | 7
COc1ccc(CCn2c(C)cc(C(=O)CSc3nnnn3C)c2C)cc1 | -1 | 14* | 1 | 3 | 6
COc1ccc(C2=CC(c3ccc(OC)c(OC)c3)n3nnnc3N2)c(OC)c1 (stereo not given) | 0 | 0 | 6 | 0 | 29*
COC(=O)c1cc(=O)n(C2CC2)c(=NC2CC2)s1 | 0 | · | 6 | 1 | 31*
O=C(Cn1c(=O)n(CCCC(=O)NC2CCCC2)c(=O)c2ccccc21)NCCC1=CCCCC1 | -1 | -1 | 13 | -1 | 10
O=C(CN1CCC(NC(=O)c2cccc(F)c2)CC1)NCc1ccccc1F | -2 | · | -7 | 27* | 5
COc1ccc(CCN(C)CCCC(C#N)(c2ccc(OC)c(OC)c2)C(C)C)cc1OC (stereo not given) | 0 | -2 | · | -2 | -1
c1cncc(-c2nc(Oc3ccc(-c4nnco4)cc3)c3c4c(sc3n2)CCCC4)c1 | 0 | -1 | -1 | -1 | -5
NC(=O)c1cc2ccc(O)cc2oc1=Nc1ccccc1 | 50* | 6 | -322 | 99* | -48
CC(C)(C)OC(=O)N[C@@H](Cc1ccccc1)c1nnc(S(=O)(=O)Cc2cccc(F)c2)o1 | 1 | -1 | 67* | -3 | 46*
CCCN(C#N)c1nc(NCC)nc(NC(C)C)n1 | 1 | 0 | 8 | -1 | 29*
